From ChEMBL document CHEMBL5678805, “Intermittent administration of MEK inhibitor GDC-0973 plus PI3K inhibitor GDC-0941 triggers robust apoptosis and tumor growth inhibition” (Cancer Res, 2012)
Activity calls are given as the source filed them. The rule behind the calls is not given here.

How the values were obtained:
[1] = target: Serine/threonine-protein kinase 24 (Homo sapiens, UniProt Q9Y6E0); experiment: Inhibition of STK24 (unknown origin)
A2058 [2] = experiment: Antitumor activity against human A2058 cells xenografted in mouse assessed as decrease in pS6 level at 5 mg/kg, po administered for 4 days and measured after 2 hrs in presence of 4-(2-(1H-indazol-4-yl)-6-((4-(methylsulfonyl)piperazin-1-yl)methyl)thieno[3,2-d]pyrimidin-4-yl)morpholine; format: functional, organism-based; conditions: time 98.0 hrs
[3] = target: Serine/threonine-protein kinase D2 (Homo sapiens, UniProt Q9BZL6); experiment: Inhibition of PKD2 (unknown origin)
HCT-116 = experiment: Antitumor activity against human HCT-116 cells harboring KRAS G13D/PIK3CA […]/CTNNB1 S45del/CDKN2A G23fs mutant xenografted in mouse assessed as tumor growth inhibition at 10 mg/kg, po; format: functional; conditions: read-out: TGI
In short: (§1)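 Single-agent dose ranging in human tumor xenograft mice at 2.5, 5 or 10 mg/kg oral. Tumor volume was measured by caliper as (L×W×W)/2. %TGI = 100×[1 − AUC(treatment/d)/AUC(vehicle/d)] from the fitted growth curve per dose group, relative to vehicle.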

[4] = Inhibition of AMPK (unknown origin); design: species or system Homo sapiens
[5] = Antiproliferative activity against human Mel 928 cells assessed reduction in cell viability incubated for 4 days in presence of 4-(2-(1H-indazol-4-yl)-6-((4-(methylsulfonyl)piperazin-1-yl)methyl)thieno[3,2-d]pyrimidin-4-yl)morpholine by celltiter-glo assay; format: functional; conditions: time 4 day
In short: (§2)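 4-day CellTiter-Glo viability read-out on melanoma lines, cells exposed to increasing concentrations of each inhibitor alone and in combination.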

[6] = target: ALK tyrosine kinase receptor (Homo sapiens, UniProt Q9UM73); experiment: Inhibition of ALK (unknown origin)
NCI-H2122 [7] = experiment: Antitumor activity against human NCI-H2122 cells xenografted in mouse assessed as tumor growth inhibition at 15 mg/kg, po administered every third day for 21 days in presence of 4-(2-(1H-indazol-4-yl)-6-((4-(methylsulfonyl)piperazin-1-yl)methyl)thieno[3,2-d]pyrimidin-4-yl)morpholine; format: functional; conditions: NCI-H2122, 504 h, time 21 day, read-out: TGI
In short: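 Dosing was oral, every third day (Q3D) across 21 days, with single agents or the MEK plus PI3K combination in NCI-H2122 xenograft mice. Tumor volume was calculated as (L×W×W)/2 from caliper measurements. %TGI was derived from fitted-curve AUC per day relative to vehicle, with body weight monitored.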

[8] = target: Dual specificity mitogen-activated protein kinase kinase 4 (Homo sapiens, UniProt P45985); experiment: Inhibition of MKK4 (unknown origin)
NCI-H460 = experiment: Antitumor activity against human NCI-H460 cells harboring KRAS Q61H/PIK3CA E545K/LKB1 Q37/CDKN2A mutant xenografted in mouse assessed as tumor growth inhibition at 5 mg/kg, po; format: functional; conditions: read-out: TGI
In short: (§3)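 Human tumor xenografts in mice were dosed orally at the indicated mg/kg. Tumor volume was measured with calipers as (L×W×W)/2. %TGI = 100 × [1 − (AUC treatment/d)/(AUC vehicle/d)], using the area under the fitted tumor-growth curve per day for each dose group relative to vehicle.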

A2058 [9] = experiment: Antitumor activity against human A2058 cells harboring BRAF V600E/PTEN deletion mutant xenografted in mouse assessed as suppression of S6 phosphorylation at 15 mg/kg, po administered every third day for 21 days and measured after 72 hrs post dose by Western blot analysis; format: functional, organism-based; conditions: time 576.0 hrs
[10] = target: Tyrosine-protein kinase Fes/Fps (Homo sapiens, UniProt P07332); experiment: Inhibition of Fes (unknown origin)
[11] = target: Serine/threonine-protein kinase Sgk1 (Homo sapiens, UniProt O00141); experiment: Inhibition of SGK (unknown origin)
[12] = target: Phosphatidylinositol 4,5-bisphosphate 3-kinase catalytic subunit alpha isoform (Homo sapiens, UniProt P42336); experiment: Inhibition of PI3Kalpha (unknown origin)
NCI-H520 = experiment: Antitumor activity against human NCI-H520 cells harboring TP53 W146 and CDKN2A G G45 mutant xenografted in mouse assessed as tumor growth inhibition at 5 mg/kg, po; format: functional; conditions: read-out: TGI; in short: as §3
[13] = target: Protein kinase C alpha type (Homo sapiens, UniProt P17252); experiment: Inhibition of PKC alpha (unknown origin)
[14] = target: Glycogen synthase kinase-3 beta (Homo sapiens, UniProt P49841); experiment: Inhibition of GSK3beta (unknown origin)
[15] = Antitumor activity against human A375.X1 cells harboring BRAF V600E/CDKN2A E61 mutant xenografted in mouse assessed as tumor growth inhibition at 2.5 mg/kg, po; format: functional; conditions: A375.X1, read-out: TGI; in short: as §1
[16] = target: Serine/threonine-protein kinase B-raf (Homo sapiens, UniProt P15056); experiment: Inhibition of BRAF (unknown origin)
NCI-H2122 [17] = experiment: Antitumor activity against human NCI-H2122 cells xenografted in mouse assessed as tumor growth inhibition at 5 mg/kg, po administered once a day for 21 days in presence of 4-(2-(1H-indazol-4-yl)-6-((4-(methylsulfonyl)piperazin-1-yl)methyl)thieno[3,2-d]pyrimidin-4-yl)morpholine; format: functional; conditions: NCI-H2122, 504 h, time 21 day, read-out: TGI
In short: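 Mice bearing NCI-H2122 xenografts were given MEK inhibitor, PI3K inhibitor, or both, orally once daily for 21 consecutive days at the doses labeled. Caliper tumor volumes were calculated as (L×W×W)/2. %TGI was derived from the AUC of the fitted growth curve per day relative to vehicle.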

[18] = Antiproliferative activity against human SK-MEL-23 cells assessed reduction in cell viability incubated for 4 days in presence of 4-(2-(1H-indazol-4-yl)-6-((4-(methylsulfonyl)piperazin-1-yl)methyl)thieno[3,2-d]pyrimidin-4-yl)morpholine by celltiter-glo assay; format: functional; conditions: time 4 day; in short: as §2
[19] = Antitumor activity against human A375.X1 cells xenografted in mouse assessed as tumor growth inhibition at 3 mg/kg, po administered once a day for 21 days; format: functional; conditions: A375.X1, 504 h, read-out: TGI, time 21 day
In short: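 Human tumor xenografts in mice. Drugs given orally, as single agents or combined with the PI3K inhibitor. Schedules were daily (QD) or every third day (Q3D) over 21 days. Tumor volume was measured by caliper as (L×W×W)/2. %TGI = 100×[1 − AUC(treatment/d)/AUC(vehicle/d)] from fitted growth curves, with group means. Tumor lysates were immunoblotted for pS6.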

888-mel = experiment: Upregulation of Bim level in human 888-mel cells preincubated with compound for 24 hrs followed by compound washout and measured after 2 hrs in presence of 4-(2-(1H-indazol-4-yl)-6-((4-(methylsulfonyl)piperazin-1-yl)methyl)thieno[3,2-d]pyrimidin-4-yl)morpholine by immunoblotting analysis; format: functional, cell-based
A375.X1 = experiment: Antitumor activity against human A375.X1 cells xenografted in po dosed mouse assessed as reduction in ERK phosphorylation administered for 3 days and measured at 2 to 24 hrs by Western blot analysis; format: functional, organism-based; conditions: dose 1-10 mg/kg, time 74-96 hrs
In short: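 A375.X1 xenograft mice were dosed orally at 1, 3, 5 or 10 mg/kg once daily for 3 days. Tumors were collected 2, 8 and 24 h after the last dose, pulverized frozen and resolved by 4–12% SDS-PAGE. p-ERK1/2 and t-ERK1/2 were measured by Western blot and quantified by band intensity, relative to vehicle-treated mice (0 h).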

Sequence of Serine/threonine-protein kinase Sgk1 (O00141 whole entry, canonical isoform): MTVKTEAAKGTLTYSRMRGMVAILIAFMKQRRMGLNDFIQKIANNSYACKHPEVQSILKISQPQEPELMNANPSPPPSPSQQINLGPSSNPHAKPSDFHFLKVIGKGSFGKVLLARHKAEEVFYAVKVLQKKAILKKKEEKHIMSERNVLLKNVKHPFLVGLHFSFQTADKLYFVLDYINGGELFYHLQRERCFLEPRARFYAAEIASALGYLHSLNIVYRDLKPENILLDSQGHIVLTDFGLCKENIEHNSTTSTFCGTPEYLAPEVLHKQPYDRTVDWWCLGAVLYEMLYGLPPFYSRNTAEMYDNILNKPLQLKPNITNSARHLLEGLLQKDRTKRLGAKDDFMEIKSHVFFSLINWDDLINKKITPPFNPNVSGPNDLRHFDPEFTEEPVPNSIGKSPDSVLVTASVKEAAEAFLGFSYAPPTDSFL
Sequence of Serine/threonine-protein kinase D2 (Q9BZL6 whole entry): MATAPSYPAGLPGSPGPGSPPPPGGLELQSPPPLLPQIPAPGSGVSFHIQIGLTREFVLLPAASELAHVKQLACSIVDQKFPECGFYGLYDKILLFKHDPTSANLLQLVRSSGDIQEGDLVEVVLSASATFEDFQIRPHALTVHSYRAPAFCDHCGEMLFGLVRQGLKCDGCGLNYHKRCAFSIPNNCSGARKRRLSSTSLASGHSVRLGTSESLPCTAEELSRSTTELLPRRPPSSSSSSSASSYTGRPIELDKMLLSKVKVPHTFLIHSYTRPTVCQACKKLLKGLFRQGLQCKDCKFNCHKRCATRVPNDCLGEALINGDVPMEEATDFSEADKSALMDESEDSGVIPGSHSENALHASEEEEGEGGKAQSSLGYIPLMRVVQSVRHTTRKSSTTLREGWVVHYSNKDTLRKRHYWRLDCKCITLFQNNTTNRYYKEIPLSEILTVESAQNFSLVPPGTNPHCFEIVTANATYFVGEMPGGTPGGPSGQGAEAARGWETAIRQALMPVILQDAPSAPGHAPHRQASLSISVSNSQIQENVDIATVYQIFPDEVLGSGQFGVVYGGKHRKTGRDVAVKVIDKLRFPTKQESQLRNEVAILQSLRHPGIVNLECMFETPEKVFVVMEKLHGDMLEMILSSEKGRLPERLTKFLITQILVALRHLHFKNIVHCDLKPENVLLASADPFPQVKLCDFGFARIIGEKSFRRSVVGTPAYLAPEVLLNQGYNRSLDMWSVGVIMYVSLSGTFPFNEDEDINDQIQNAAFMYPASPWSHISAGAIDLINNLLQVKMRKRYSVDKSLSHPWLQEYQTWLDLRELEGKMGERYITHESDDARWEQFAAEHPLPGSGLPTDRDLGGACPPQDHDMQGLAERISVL
Sequence of Serine/threonine-protein kinase B-raf (P15056 whole entry): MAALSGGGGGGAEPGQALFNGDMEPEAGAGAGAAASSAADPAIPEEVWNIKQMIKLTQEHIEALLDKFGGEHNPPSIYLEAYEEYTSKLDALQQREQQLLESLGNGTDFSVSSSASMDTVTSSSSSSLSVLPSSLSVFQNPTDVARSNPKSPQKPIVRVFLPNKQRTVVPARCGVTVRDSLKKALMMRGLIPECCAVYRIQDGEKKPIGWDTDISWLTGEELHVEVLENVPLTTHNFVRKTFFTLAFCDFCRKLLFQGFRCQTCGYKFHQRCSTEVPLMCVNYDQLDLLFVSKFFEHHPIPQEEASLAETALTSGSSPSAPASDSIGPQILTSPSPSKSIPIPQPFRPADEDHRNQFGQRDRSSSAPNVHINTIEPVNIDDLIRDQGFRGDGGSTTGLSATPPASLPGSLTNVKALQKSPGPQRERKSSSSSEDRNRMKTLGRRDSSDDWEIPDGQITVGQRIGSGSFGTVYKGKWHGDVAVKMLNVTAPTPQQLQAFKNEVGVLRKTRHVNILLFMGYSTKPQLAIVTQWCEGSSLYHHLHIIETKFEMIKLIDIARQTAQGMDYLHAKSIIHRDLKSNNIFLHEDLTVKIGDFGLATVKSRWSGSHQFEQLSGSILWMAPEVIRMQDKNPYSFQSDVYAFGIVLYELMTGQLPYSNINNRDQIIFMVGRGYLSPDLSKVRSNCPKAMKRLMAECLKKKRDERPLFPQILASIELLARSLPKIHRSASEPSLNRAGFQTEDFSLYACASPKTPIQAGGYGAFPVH
Sequence of ALK tyrosine kinase receptor (Q9UM73 whole entry): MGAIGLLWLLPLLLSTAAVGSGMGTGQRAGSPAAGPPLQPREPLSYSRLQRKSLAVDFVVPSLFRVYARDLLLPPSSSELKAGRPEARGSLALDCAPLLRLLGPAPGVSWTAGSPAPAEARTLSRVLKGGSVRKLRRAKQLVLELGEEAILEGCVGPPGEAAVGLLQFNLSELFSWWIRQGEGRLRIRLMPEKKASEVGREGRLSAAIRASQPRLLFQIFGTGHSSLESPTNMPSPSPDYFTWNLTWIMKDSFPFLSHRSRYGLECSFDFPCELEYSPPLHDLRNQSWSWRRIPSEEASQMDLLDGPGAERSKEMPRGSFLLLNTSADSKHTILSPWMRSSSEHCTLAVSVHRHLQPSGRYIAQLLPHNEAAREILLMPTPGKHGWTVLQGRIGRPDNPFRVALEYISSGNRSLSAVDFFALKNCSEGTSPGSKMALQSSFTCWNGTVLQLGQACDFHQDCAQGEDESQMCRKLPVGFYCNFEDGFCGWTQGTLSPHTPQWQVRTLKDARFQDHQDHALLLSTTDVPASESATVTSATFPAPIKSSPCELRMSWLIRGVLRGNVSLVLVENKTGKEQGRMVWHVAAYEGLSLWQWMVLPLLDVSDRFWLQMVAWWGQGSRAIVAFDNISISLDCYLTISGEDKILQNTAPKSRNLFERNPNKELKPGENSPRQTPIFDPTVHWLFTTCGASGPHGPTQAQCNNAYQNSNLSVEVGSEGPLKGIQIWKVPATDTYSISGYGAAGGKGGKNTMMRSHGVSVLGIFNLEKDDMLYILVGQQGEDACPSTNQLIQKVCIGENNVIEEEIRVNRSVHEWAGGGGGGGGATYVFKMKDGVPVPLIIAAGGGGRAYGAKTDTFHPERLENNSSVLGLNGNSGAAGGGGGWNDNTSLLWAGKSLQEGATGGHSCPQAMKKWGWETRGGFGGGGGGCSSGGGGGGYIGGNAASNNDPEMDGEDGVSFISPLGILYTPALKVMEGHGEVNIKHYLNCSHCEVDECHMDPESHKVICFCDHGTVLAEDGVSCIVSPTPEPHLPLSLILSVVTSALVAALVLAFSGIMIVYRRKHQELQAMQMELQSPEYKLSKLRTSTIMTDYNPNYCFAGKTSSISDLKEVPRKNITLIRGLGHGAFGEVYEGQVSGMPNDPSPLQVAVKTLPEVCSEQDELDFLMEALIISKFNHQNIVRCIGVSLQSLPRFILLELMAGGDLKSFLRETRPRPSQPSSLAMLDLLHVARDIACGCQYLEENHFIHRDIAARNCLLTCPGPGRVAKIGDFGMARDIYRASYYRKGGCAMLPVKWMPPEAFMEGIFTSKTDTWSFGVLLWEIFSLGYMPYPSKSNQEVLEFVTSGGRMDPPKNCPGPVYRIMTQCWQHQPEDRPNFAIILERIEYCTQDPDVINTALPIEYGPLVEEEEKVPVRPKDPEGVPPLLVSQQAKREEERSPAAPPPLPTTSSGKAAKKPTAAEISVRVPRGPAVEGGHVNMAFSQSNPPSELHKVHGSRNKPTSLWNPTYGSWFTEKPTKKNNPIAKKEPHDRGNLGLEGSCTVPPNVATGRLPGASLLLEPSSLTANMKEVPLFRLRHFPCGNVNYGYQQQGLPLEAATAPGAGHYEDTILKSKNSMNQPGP
Sequence of Glycogen synthase kinase-3 beta (P49841 whole entry): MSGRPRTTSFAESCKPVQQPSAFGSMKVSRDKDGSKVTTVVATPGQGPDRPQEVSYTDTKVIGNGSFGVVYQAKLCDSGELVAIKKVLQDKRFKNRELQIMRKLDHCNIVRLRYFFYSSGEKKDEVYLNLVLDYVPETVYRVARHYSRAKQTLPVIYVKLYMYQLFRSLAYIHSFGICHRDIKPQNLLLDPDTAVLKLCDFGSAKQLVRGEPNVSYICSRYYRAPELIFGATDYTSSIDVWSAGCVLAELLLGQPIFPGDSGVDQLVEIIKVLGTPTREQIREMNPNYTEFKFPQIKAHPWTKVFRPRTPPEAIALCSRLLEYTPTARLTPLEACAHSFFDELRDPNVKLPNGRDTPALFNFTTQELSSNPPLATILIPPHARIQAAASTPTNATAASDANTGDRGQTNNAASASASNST

SMILES: O=C(c1ccc(F)c(F)c1Nc1ccc(I)cc1F)N1CC(O)([C@@H]2CCCCN2)C1 [COBIMETINIB]
- IC50 [1]: > 10 µM
- Activity (A2058 [2]): Active
- IC50 [3]: > 10 µM
- inhibition in vivo at 10 mg/kg (HCT-116): 84.5%
- IC50 [4]: > 10 µM
- Activity [5]: 60%
- IC50 [6]: > 10 µM
- inhibition in vivo at 15 mg/kg (NCI-H2122 [7]): 156%
- IC50 [8]: > 10 µM
- inhibition in vivo at 5 mg/kg (NCI-H460): 34.5%
- Activity (A2058 [9]): Active
- IC50 [10]: > 10 µM
- IC50 [11]: > 10 µM
- IC50 [12]: > 10 µM
- inhibition in vivo at 5 mg/kg (NCI-H520): 26%
- IC50 [13]: > 10 µM
- IC50 [14]: > 10 µM
- inhibition in vivo at 2.5 mg/kg [15]: 97.5%
- IC50 [16]: > 10 µM
- inhibition in vivo at 5 mg/kg (NCI-H2122 [17]): 75%
- Activity [18]: 60%
- inhibition in vivo at 3 mg/kg [19]: 87%
- Activity (888-mel): Active
- Activity (A375.X1): Dose-Dependent Effect
